Source: ChEMBL document CHEMBL4680118, “Cerpegin-derived furo[3,4-c]pyridine-3,4(1H,5H)-diones enhance cellular response to interferons by de novo pyrimidine biosynthesis inhibition” (Eur J Med Chem, 2020)
Active and inactive are the calls of the source. The rule behind the calls is not given here.

Experiments:
Assay type in all cases: cell-based
[1] = molecular target: T1, Dihydroorotate dehydrogenase (quinone), mitochondrial (Homo sapiens, UniProt Q02127); assay: Inhibition of DHODH in human HEK-293 cells transfected with ISRE-luciferase reporter gene assessed as increase in IFN-alpha mediated cellular response at 6 to 178 uM after 24 hrs by luciferase reporter gene assay; conditions: HEK293, dose 6-178 µM
[2] = molecular target: T1, Dihydroorotate dehydrogenase (quinone), mitochondrial; assay: Inhibition of DHODH in human HEK-293 cells transfected with ISRE-luciferase reporter gene assessed as increase in IFN-alpha mediated cellular response at 80 uM in presence of uridine measured after 24 hrs by luciferase reporter gene assay; conditions: HEK293
Procedure, shortened: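 ISRE-Luc HEK-293 cells exposed to increasing IFN-α concentrations with DMSO or compound (80 µM), supplemented with uridine (125 µM) or with 3 mM orotate or DHO. Reporter luciferase read after 24 h, normalized to DMSO + IFN-α 250 IU/ml. Means ± SD of three independent experiments; two-way ANOVA.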

[3] = molecular target: T1, Dihydroorotate dehydrogenase (quinone), mitochondrial; assay: Inhibition of DHODH in human HEK293 cells transfected with ISRE-luciferase reporter gene assessed as increase in 60 IU/ml IFN-alpha stimulated IFIT3 mRNA expression at 80 uM measured after 16 hrs by RT-qPCR analysis relative to control
Procedure, shortened: (§1)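 ISRE-Luc HEK cells co-treated with increasing IFN-α concentrations and DMSO or compound (80 µM) for 16 h. Total RNA extracted from 2×10^5 cells with DNase step; qPCR 35 cycles. CT values normalized to RPL13A and unstimulated controls (2^-ΔΔCT), expressed as fold change versus DMSO alone. Three independent experiments; two-way ANOVA with Bonferroni.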

[4] = molecular target: T1, Dihydroorotate dehydrogenase (quinone), mitochondrial; assay: Inhibition of DHODH in human HEK293 cells assessed as increase in gammaH2AX phosphorylation measured after 24 hrs by immunostaining based flow cytometry
Procedure, shortened: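 Cells treated 24 h with compound (80 µM), harvested, trypsinized, fixed 30 min in 4% PFA, permeabilized 5 min. Stained with anti-γH2AX mouse monoclonal (1/400) or isotype control, 45 min at 4°C, then Alexa Fluor 488 anti-mouse secondary (1/500) 45 min at 4°C. Analysed by flow cytometry; means ± SD of three independent experiments.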

[5] = molecular target: T1, Dihydroorotate dehydrogenase (quinone), mitochondrial; assay: Inhibition of DHODH in human HEK293 cells transfected with ISRE-luciferase reporter gene assessed as increase in 60 IU/ml IFN-alpha stimulated ISG15 mRNA expression at 80 uM measured after 16 hrs by RT-qPCR analysis relative to control
Procedure, shortened: (§2)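 HEK-293 ISRE-Luc cells (DMEM, 10% FCS, 37°C, 5% CO2) were given increasing IFN-α doses together with DMSO or compound at 80 μM, then harvested at 16 h. RNA was extracted from 2×10^5 cells with DNase treatment. Transcripts were run by qPCR for 35 cycles and normalized to RPL13A and to unstimulated controls by 2^-ΔΔCT. Values are fold change versus DMSO; three independent experiments; two-way ANOVA with Bonferroni.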

[6] = molecular target: T1, Dihydroorotate dehydrogenase (quinone), mitochondrial; assay: Inhibition of DHODH in human HEK293 cells assessed as increase in 125 IU/ml IFN-alpha stimulated ISG15 mRNA expression at 80 uM measured after 16 hrs by RT-qPCR analysis relative to control; procedure, shortened: as §1
[7] = molecular target: T1, Dihydroorotate dehydrogenase (quinone), mitochondrial; assay: Inhibition of DHODH in human HEK293 cells transfected with ISRE-luciferase reporter gene assessed as increase in 30 IU/ml IFN-alpha stimulated IFIT1 mRNA expression at 80 uM measured after 16 hrs by RT-qPCR analysis relative to control; procedure, shortened: as §1
[8] = molecular target: T1, Dihydroorotate dehydrogenase (quinone), mitochondrial; assay: Inhibition of DHODH in human HEK293 cells transfected with ISRE-luciferase reporter gene assessed as increase in 60 IU/ml IFN-alpha stimulated IFIT1 mRNA expression at 80 uM measured after 16 hrs by RT-qPCR analysis relative to control; procedure, shortened: as §1
[9] = molecular target: T1, Dihydroorotate dehydrogenase (quinone), mitochondrial; assay: Inhibition of DHODH in human HEK293 cells transfected with ISRE-luciferase reporter gene assessed as increase in 125 IU/ml IFN-alpha stimulated IFIT1 mRNA expression at 80 uM measured after 16 hrs by RT-qPCR analysis relative to control; procedure, shortened: as §1
[10] = molecular target: T1, Dihydroorotate dehydrogenase (quinone), mitochondrial; assay: Inhibition of DHODH in human HEK293 cells transfected with ISRE-luciferase reporter gene assessed as increase in 250 IU/ml IFN-alpha stimulated IFIT1 mRNA expression at 80 uM measured after 16 hrs by RT-qPCR analysis relative to control; procedure, shortened: as §1
[11] = molecular target: T1, Dihydroorotate dehydrogenase (quinone), mitochondrial; assay: Inhibition of DHODH in human HEK293 cells transfected with ISRE-luciferase reporter gene assessed as increase in 250 IU/ml IFN-alpha stimulated […] mRNA expression at 80 uM measured after 16 hrs by RT-qPCR analysis relative to control; procedure, shortened: as §1
[12] = molecular target: T1, Dihydroorotate dehydrogenase (quinone), mitochondrial; assay: Inhibition of DHODH in human HEK293 cells transfected with ISRE-luciferase reporter gene assessed as increase in 30 IU/ml IFN-alpha stimulated IFITM3 mRNA expression at 80 uM measured after 16 hrs by RT-qPCR analysis relative to control; procedure, shortened: as §1
[13] = molecular target: T1, Dihydroorotate dehydrogenase (quinone), mitochondrial; assay: Inhibition of DHODH in human HEK293 cells transfected with ISRE-luciferase reporter gene assessed as increase in 125 IU/ml IFN-alpha stimulated IFITM3 mRNA expression at 80 uM measured after 16 hrs by RT-qPCR analysis relative to control; procedure, shortened: as §1
[14] = molecular target: T1, Dihydroorotate dehydrogenase (quinone), mitochondrial; assay: Inhibition of DHODH in human HEK293 cells transfected with ISRE-luciferase reporter gene assessed as increase in 125 IU/ml IFN-alpha stimulated DDX58 mRNA expression at 80 uM measured after 16 hrs by RT-qPCR analysis relative to control; procedure, shortened: as §1
[15] = molecular target: T1, Dihydroorotate dehydrogenase (quinone), mitochondrial; assay: Inhibition of DHODH in human HEK293 cells transfected with ISRE-luciferase reporter gene assessed as increase in 30 IU/ml IFN-alpha stimulated MX2 mRNA expression at 80 uM measured after 16 hrs by RT-qPCR analysis relative to control; procedure, shortened: as §1
[16] = molecular target: T1, Dihydroorotate dehydrogenase (quinone), mitochondrial; assay: Inhibition of DHODH in human HEK293 cells transfected with ISRE-luciferase reporter gene assessed as increase in 250 IU/ml IFN-alpha stimulated MX2 mRNA expression at 80 uM measured after 16 hrs by RT-qPCR analysis relative to control; procedure, shortened: as §1
[17] = molecular target: T1, Dihydroorotate dehydrogenase (quinone), mitochondrial; assay: Inhibition of DHODH in human HEK293 cells transfected with ISRE-luciferase reporter gene assessed as increase in 30 IU/ml IFN-alpha stimulated IFIT5 mRNA expression at 80 uM measured after 16 hrs by RT-qPCR analysis relative to control; procedure, shortened: as §1
[18] = molecular target: T1, Dihydroorotate dehydrogenase (quinone), mitochondrial; assay: Inhibition of DHODH in human HEK293 cells transfected with ISRE-luciferase reporter gene assessed as increase in 250 IU/ml IFN-alpha stimulated IFIT5 mRNA expression at 80 uM measured after 16 hrs by RT-qPCR analysis relative to control; procedure, shortened: as §1
[19] = molecular target: T1, Dihydroorotate dehydrogenase (quinone), mitochondrial; assay: Inhibition of DHODH in human HEK293 cells transfected with ISRE-luciferase reporter gene assessed as increase in 60 IU/ml IFN-alpha stimulated PML mRNA expression at 80 uM measured after 16 hrs by RT-qPCR analysis relative to control; procedure, shortened: as §2

T1 sequence (Q02127 whole entry): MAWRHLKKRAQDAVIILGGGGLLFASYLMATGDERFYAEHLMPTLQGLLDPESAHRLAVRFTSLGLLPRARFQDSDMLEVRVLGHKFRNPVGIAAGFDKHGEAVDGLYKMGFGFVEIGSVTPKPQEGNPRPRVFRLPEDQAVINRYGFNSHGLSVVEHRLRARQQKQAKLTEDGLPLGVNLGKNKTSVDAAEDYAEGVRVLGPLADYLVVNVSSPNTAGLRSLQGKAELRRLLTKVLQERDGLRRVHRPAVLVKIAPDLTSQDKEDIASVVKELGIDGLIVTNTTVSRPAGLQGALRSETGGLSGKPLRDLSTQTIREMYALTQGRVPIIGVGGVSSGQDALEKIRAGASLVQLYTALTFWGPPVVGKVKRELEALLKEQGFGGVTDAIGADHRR

For `O=C1OC2(CCCCC2)c2ccn(C3CC3)c(=O)c21`, the Activity [1] was “Active”, the Activity [2] was “inactive” and the fold change (FC) [3] was 69. For the same molecule, the Activity [4] was “Active”, the fold change (FC) [5] was 163 and the fold change (FC) [6] was 200. The fold change (FC) [7] was 51, the fold change (FC) [8] was 85 and the fold change (FC) [9] was 115. It also gave a fold change (FC) [10] of 145, a fold change (FC) [11] of 143 and a fold change (FC) [12] of 6. For the same molecule, the fold change (FC) [13] was 14, the fold change (FC) [14] was 31 and the fold change (FC) [15] was 7. The fold change (FC) [16] was 28, the fold change (FC) [17] was 3 and the fold change (FC) [18] was 5. The fold change (FC) [19] was 4.
